Laboratory results as given in ChEMBL document CHEMBL4627281, “A small molecule inhibitor of PCSK9 that antagonizes LDL receptor binding via interaction with a cryptic PCSK9 binding groove” (Bioorg Med Chem, 2020).
Active and inactive are the calls of the source. The rule behind the calls is not given here.

Assays:
[1] = Tmax in C57BL/6 mouse at 20 mg/kg, sc administered as single dose measured upto 24 hrs by LC-MS/MS analysis; format: ADME, organism-based; conditions: in vivo
Outline: (§1)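 Male C57BL/6 mice, single dose: IV 5 mg/kg in 85% saline/10% Solutol HS15/5% DMSO; SC 20 mg/kg in same vehicle; PO 20 mg/kg in 1% methylcellulose in water. About 110 µL blood taken into K2EDTA by retro-orbital puncture (terminal bleed by cardiac puncture under isoflurane) at 0.033–24 h. Plasma spun at 2000 g, 5 min, 4 °C, stored near −70 °C; n = 3 per route.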

[2] = target: Tyrosine-protein kinase ABL1 (Homo sapiens, UniProt P00519); test: (§2) Inhibition of recombinant human N-terminal His-tagged Abl (2 to 1130 residues) expressed in baculovirus expression system using FAM-labelled P2 peptide as substrate preincubated for 10 mins followed by substrate addition and measured after 1 hr in presence of ATP by fluorescence assay
[3] = target: Platelet-derived growth factor receptor beta (Homo sapiens, UniProt P09619); test: as §2, with “GST-tagged PDGFRbeta cytoplasmic domain (557” for “His-tagged Abl (2”, “1106” for “1130”, “P22” for “P2”
[4] = target: Proprotein convertase subtilisin/kexin type 9 (Homo sapiens) (UniProt Q8NBP7); test: Binding affinity to biotinylated recombinant human PCSK9 at 0.2 to 0.4 uM incubated for 2 mins followed by further incubation for 10 mins by biolayer interferometry
Outline: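 Biolayer interferometry: biotinylated PCSK9 (27 µg/mL) loaded onto a Super Streptavidin biosensor and blocked with biocytin. Compound (0.2–25.6 µM) associated for 2 min, then dissociated for 10 min. Background signal subtracted to remove non-specific binding.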

[5] = tested on: PCSK9/LDLR (Homo sapiens), Q8NBP7+P01130 [D374Y]; test: Inhibition of PCSK9 D374Y mutant (unknown origin) and LDLR protein-protein interaction expressed in human PBMCs assessed as increase in LDLR expression on lymphocyte surface at 1 to 10 uM measured after 4 hrs by flow cytometry analysis
Outline: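 PBMCs from healthy donors, frozen and then thawed, plated at 2 × 10^5 per well in RPMI with 10 mM HEPES, 1 mM pyruvate and 0.5% FCS for 2 h at 37 °C. Treated 4 h with or without 600 ng/mL PCSK9-D374Y plus compound. Cells stained 20 min at room temperature with APC-conjugated anti-LDLR; at least 5 × 10^3 gated lymphocytes read by flow cytometry. Values as % of PCSK9-free vehicle; triplicates, t test.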

[6] = Volume of distribution at steady state in CD1 mouse at 0.4 mg/kg, iv administered as cassette dose measured upto 24 hrs by LC-MS/MS analysis; format: ADME, organism-based; conditions: in vivo, read-out: Vdss
Outline: (§3)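 Male CD1 mice (second cassette 28–29 g, 7–8 weeks) given one IV 5-in-1 cassette at 0.4 mg/kg per compound in 5% DMAC/5% Solutol HS15/90% saline. Blood (~20 µL) into K2EDTA from the facial vein at 0.083–24 h, terminal bleed by cardiac puncture under isoflurane. Blood diluted with deionised water, stored at −80 °C, analysed by positive-ESI mass spectrometry.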

[7] = Terminal half life in CD1 mouse at 0.4 mg/kg, iv administered as cassette dose measured upto 24 hrs by LC-MS/MS analysis; format: ADME, organism-based; conditions: in vivo, read-out: beta t1/2 (converted); outline: as §3
[8] = Mean residence time (0 to infinity) in CD1 mouse at 0.4 mg/kg, iv administered as cassette dose measured upto 24 hrs by LC-MS analysis; format: ADME, organism-based; conditions: in vivo; outline: as §3
[9] = Tmax in C57BL/6 mouse at 20 mg/kg, po administered as single dose measured upto 24 hrs by LC-MS/MS analysis; format: ADME, organism-based; conditions: in vivo; outline: as §1
[10] = Clearance in C57BL/6 mouse at 5 mg/kg, iv administered as single dose measured upto 24 hrs by LC-MS/MS analysis; format: ADME, organism-based; conditions: in vivo; outline: as §1
[11] = Volume of distribution at steady state in C57BL/6 mouse at 5 mg/kg, iv administered as single dose measured upto 24 hrs by LC-MS/MS analysis; format: ADME, organism-based; conditions: in vivo, read-out: Vdss; outline: as §1
[12] = Terminal half life in C57BL/6 mouse at 20 mg/kg, sc administered as single dose measured upto 24 hrs by LC-MS/MS analysis; format: ADME, organism-based; conditions: in vivo, read-out: beta t1/2 (converted); outline: as §1
[13] = AUCinfinity in C57BL/6 mouse at 20 mg/kg, sc administered as single dose measured upto 24 hrs by LC-MS/MS analysis; format: ADME, organism-based; design: dose 20 mg/kg, time infinity, route subcutaneous; conditions: in vivo; outline: as §1
[14] = AUCinfinity in C57BL/6 mouse at 5 mg/kg, iv administered as single dose measured upto 24 hrs by LC-MS/MS analysis; format: ADME, organism-based; design: dose 5 mg/kg, route intravenous, time infinity; conditions: in vivo; outline: as §1
[15] = Mean residence time ( 0 to infinity) in C57BL/6 mouse at 5 mg/kg, iv administered as single dose measured upto 24 hrs by LC-MS/MS analysis; format: ADME, organism-based; conditions: in vivo; outline: as §1
[16] = Bioavailability in C57BL/6 mouse at 20 mg/kg, sc administered as single dose measured upto 24 hrs by LC-MS/MS analysis; format: ADME, organism-based; conditions: in vivo; outline: as §1
Mus musculus = test: Antihyperlipidemic activity in C57BL/6 mouse assessed as decrease in total cholesterol level at 16.4 mg/kg/day, sc administered daily for 14 days and measured on day 15 by colorimetric method relative to control; format: functional; design: scale not given: the % may be the effect or the level left
Outline: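 Female C57BL/6 wild-type or PCSK9−/− mice (8–16 weeks), acclimatised 7 days, 5 per group, dosed SC daily for 14 days at 3.28 or 16.4 mg/kg/day in 5% DMSO/95% saline, or vehicle alone. Blood taken into EDTA on days 0, 5, 10 and 15; plasma from 2500 g spin, stored at −20 °C. Total cholesterol and triglycerides read by colorimetric kits, PCSK9 by mouse ELISA; unpaired two-tailed t test against vehicle.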

[17] = tested on: PCSK9/LDLR (Homo sapiens), Q8NBP7+P01130 [D374Y]; test: Inhibition of PCSK9 D374Y mutant (unknown origin) and LDLR protein-protein interaction in human HepG2 cells assessed as increase in Bodipy FL-labelled LDL uptake preincubated for 16 hrs followed by Bodipy FL-labelled LDL addition and measured after 4 hrs by fluorescence assay; format: cell-based
Outline: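 HepG2 cells seeded at 2 × 10^5 cells/mL and attached overnight, then incubated 16 h with PCSK9-D374Y (2 μg/mL) plus compound (0.1 or 1 µM). Medium replaced with 10 μg/mL Bodipy FL LDL for 4 h. Cells washed with warm PBS; fluorescence read at ex 485/em 530 nm. Mean ± S.D.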

[18] = target: PCSK9/LDLR (Homo sapiens) (UniProt Q8NBP7+P01130); test: Inhibition of recombinant human His-tagged PCSK9 interaction with recombinant LDLR AB domain (unknown origin) at higher concentration measured after 3 hrs by horseradish peroxidase-coupled TMB substrate based spectrophotometry relative to control; format: protein assay
Outline: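 ELISA plates pre-coated with LDLR-EGF-AB domain. Compounds serially diluted from 10 mM DMSO stocks in reaction buffer, with 7 ng His-tagged human PCSK9 added, 3 h at room temperature with shaking. Binding detected with biotinylated anti-His antibody (1 h), then HRP-streptavidin (20 min), then substrate (15 min); absorbance read at 450/540 nm. IC50 taken from the % inhibition curve.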

[19] = Toxicity in C57BL/6 mouse assessed as change in body weight at 3.28 to 16.4 mg/kg/day, sc administered daily for 14 days; format: organism-based; conditions: in vivo, 336 h

Chain of Platelet-derived growth factor receptor beta (P09619 whole entry, the tested form may be a part): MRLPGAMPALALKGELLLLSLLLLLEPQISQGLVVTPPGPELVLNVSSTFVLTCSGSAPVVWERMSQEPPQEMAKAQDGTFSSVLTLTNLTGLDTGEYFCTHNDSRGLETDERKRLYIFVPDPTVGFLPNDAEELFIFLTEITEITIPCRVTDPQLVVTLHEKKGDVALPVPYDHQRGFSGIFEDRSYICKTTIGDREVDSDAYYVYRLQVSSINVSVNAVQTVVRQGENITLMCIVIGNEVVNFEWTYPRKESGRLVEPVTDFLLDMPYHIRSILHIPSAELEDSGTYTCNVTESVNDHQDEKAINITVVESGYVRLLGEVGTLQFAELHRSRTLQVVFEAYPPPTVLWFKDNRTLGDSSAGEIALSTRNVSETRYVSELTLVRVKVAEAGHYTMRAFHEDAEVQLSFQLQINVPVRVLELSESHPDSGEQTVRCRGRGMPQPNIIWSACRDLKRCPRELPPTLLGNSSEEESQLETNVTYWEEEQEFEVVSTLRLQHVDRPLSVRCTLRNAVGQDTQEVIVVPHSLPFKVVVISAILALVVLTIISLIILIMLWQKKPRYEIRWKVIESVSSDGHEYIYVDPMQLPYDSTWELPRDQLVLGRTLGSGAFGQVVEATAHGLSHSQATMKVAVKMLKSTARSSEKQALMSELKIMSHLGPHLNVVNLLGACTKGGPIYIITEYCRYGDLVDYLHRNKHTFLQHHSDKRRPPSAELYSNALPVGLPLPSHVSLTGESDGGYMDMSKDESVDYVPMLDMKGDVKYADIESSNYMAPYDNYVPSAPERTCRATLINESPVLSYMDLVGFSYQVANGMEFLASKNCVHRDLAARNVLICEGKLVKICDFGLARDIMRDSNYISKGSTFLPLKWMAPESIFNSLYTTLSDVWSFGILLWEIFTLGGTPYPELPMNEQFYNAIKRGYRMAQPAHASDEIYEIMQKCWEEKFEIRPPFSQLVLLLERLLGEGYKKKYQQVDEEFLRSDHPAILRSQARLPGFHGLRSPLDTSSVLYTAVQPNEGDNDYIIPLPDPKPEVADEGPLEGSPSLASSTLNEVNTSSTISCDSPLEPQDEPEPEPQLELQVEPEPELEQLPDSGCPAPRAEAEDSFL
Chain of PCSK9/LDLR (Homo sapiens) (P01130 22-860 partner limits assumed): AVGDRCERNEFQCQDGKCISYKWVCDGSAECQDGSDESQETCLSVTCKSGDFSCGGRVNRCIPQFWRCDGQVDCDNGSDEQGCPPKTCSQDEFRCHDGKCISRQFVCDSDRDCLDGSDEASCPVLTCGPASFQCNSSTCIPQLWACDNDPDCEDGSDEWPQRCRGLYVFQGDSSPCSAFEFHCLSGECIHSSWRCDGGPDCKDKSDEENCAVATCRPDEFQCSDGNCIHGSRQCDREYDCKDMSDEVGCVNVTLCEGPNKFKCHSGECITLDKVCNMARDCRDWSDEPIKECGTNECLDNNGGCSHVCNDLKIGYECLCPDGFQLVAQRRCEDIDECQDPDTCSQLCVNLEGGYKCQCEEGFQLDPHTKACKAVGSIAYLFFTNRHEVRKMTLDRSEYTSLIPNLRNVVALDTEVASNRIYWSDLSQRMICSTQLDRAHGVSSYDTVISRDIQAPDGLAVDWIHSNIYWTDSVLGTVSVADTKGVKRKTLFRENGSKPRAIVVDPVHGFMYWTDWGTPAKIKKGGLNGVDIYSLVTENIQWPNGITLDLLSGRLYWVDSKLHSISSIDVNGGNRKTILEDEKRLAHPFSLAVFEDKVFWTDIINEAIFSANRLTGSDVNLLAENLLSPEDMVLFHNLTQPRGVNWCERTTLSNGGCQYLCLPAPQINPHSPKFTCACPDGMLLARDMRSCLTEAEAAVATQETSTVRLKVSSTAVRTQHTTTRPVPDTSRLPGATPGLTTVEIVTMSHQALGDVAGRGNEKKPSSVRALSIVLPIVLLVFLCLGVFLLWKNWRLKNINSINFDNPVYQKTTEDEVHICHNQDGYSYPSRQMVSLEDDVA
Chain of PCSK9/LDLR (Homo sapiens) (Q8NBP7 31-152 limits assumed): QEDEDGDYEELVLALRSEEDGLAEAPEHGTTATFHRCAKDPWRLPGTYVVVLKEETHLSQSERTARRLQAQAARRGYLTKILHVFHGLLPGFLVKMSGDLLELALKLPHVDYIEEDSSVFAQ
Chain of PCSK9/LDLR (Homo sapiens) (Q8NBP7 153-692 limits assumed): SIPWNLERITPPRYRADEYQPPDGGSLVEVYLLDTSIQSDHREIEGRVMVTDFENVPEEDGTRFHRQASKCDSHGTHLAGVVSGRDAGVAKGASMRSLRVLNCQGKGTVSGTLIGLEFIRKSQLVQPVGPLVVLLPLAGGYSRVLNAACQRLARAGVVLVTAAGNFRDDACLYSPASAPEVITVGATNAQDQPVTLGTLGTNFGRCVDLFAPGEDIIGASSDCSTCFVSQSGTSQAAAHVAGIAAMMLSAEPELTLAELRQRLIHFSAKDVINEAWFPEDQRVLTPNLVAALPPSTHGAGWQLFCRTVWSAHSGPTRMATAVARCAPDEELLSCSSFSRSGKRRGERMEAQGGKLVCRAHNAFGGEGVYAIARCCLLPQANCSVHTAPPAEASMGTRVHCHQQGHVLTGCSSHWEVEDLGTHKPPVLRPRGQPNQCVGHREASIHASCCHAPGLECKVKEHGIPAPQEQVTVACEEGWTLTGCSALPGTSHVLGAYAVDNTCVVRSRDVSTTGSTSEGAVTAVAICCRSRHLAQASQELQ
Chain of Proprotein convertase subtilisin/kexin type 9 (Homo sapiens) (Q8NBP7 31-152 limits assumed): as the sequence (Q8NBP7 31-152 limits assumed) above
Chain of Proprotein convertase subtilisin/kexin type 9 (Homo sapiens) (Q8NBP7 153-692 limits assumed): as the sequence (Q8NBP7 153-692 limits assumed) above
Chain of Tyrosine-protein kinase ABL1 (P00519 whole entry, the tested form may be a part): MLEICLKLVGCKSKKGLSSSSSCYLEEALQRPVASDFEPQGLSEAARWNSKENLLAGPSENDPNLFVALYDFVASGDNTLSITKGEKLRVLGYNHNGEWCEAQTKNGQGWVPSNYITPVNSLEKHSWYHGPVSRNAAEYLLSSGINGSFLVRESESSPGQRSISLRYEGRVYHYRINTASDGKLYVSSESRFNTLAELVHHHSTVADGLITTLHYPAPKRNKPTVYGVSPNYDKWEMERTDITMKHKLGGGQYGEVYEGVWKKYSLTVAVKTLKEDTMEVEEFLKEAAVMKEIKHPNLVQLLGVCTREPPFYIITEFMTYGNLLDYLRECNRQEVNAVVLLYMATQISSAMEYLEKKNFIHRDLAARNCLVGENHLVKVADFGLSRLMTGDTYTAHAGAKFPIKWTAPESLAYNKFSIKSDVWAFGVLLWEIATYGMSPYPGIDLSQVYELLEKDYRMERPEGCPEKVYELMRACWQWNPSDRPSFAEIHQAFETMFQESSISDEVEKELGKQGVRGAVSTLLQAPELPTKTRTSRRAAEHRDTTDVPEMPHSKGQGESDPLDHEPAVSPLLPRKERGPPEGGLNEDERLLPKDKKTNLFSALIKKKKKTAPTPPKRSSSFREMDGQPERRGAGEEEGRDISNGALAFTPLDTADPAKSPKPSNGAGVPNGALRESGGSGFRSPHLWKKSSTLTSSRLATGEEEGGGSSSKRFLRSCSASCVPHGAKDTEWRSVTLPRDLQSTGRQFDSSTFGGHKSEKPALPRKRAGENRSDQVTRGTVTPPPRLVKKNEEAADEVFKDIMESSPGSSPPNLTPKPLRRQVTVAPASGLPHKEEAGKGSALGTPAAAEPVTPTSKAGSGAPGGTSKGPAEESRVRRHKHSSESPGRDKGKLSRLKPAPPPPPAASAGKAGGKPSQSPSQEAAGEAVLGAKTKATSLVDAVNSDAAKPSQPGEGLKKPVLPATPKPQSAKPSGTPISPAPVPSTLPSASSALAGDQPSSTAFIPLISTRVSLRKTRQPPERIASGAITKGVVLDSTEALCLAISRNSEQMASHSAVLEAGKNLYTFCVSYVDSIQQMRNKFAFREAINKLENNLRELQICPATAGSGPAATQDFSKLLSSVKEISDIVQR

- Tmax [1]: 1 h
- IC50 [2]: > 10 µM
- IC50 [3]: > 10 µM
- Activity [4]: inactive
- inhibition [5]: Active
- Vd [6]: 9.13 L/kg
- half-life [7]: 25.7 h
- MRT inf [8]: 34.9 h
- Tmax [9]: 2 h
- clearance [10]: 18.2 mL/min/kg
- Vd [11]: 3.87 L/kg
- half-life [12]: 5.47 h
- AUC(0-inf) [13]: 16800 ng·h/mL
- AUC(0-inf) [14]: 4600 ng·h/mL
- MRT inf [15]: 3.56 h
- bioavailability [16]: 91.3%
- inhibition [17]: Dose-dependent effect
- Imax [18]: 57%
SMILES: Cc1cn(-c2cc(CN3CCC[C@H](N)C3)cc(NC(=O)c3ccc(C)c(Oc4ccccc4)c3)c2)cn1
- Activity (Mus musculus): 10%
- Activity [19]: Non-Toxic
